Screens deposited in PubChem by several laboratories.
EBI2 block – EBI2 receptor antagonists, beta-arrestin recruitment, primary screen, cell-based, luminescence, 7a,25-OHC stimulation, uHTS; 7a,25-OHC stimulated; 0.81% of 360,000 active; inhibition, % at 5 µM; in the data active = inhibition above about 38%;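 note: enzyme fragment complementation signal reports receptor beta-arrestin coupling in cells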
CXCR6 inh – CXCR6 receptor inhibitors, primary screen, cell-based, beta-arrestin, luminescence, CHO-K1 PathHunter, 1536-well; AID 602244, 2012; inhibition, % at 20 µM; 0.36% of 360,000 active; in the data active = inhibition above about 34%, passing the limit was not always enough;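 note: antagonist mode with CXCL16 agonist at 10 nM final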
APJ antagonist – antagonists of human apelin receptor APJ, primary screen, CHO-K1 cells, beta-arrestin complementation, luminescence; P35414; inhibition, % at 20 µM; 0.32% of 330,000 active;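 active = inhibition above about 40% at 20 µM, limit read from the data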;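 note: cells challenged with 10 nM apelin-13 agonist together with compound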
Beta2AR agonist – beta2AR agonists driving receptor internalization, primary screen, cell-based, FAP fluorogen, flow cytometry; Beta-2 adrenergic receptor (Homo sapiens), P07550; Am2.2-beta2AR cells; response, % (concentration not given with the values); 0.43% of 340,000 active; AID 504454, 2011;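 active = response above a set limit, near 3 SD of response in nonfluorescent compounds, cut at about 42% in these data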
CCR6 antagonist – CCR6 receptor antagonists, primary screen, cell-based, CHO-K1, luminescence, beta-arrestin, uHTS. inhibition, % at 20 µM. 0.49% of 340,000 active. AID 493098, 2011. CHO-K1 CCR6 PathHunter beta-arrestin, CCL20-stimulated;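 active = compounds whose inhibition of the agonist-driven luminescence signal at 20 µM reaches about 50%, limit read from the data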;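 note: cells stimulated with CCL20 at 14 nM final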
Target sequence (P51684 whole entry, looked up): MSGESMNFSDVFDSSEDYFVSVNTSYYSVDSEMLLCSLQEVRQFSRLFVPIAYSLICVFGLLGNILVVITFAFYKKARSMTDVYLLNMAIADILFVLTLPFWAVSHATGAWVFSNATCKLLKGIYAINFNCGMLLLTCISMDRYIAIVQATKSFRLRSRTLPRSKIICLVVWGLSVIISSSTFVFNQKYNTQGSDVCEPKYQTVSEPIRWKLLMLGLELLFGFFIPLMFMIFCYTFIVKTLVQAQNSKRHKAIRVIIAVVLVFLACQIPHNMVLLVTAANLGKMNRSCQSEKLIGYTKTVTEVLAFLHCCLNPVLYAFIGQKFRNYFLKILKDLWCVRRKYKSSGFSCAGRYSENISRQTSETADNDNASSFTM
APJ agonist – agonists of human apelin receptor APJ, primary screen, CHO-K1 cells, PathHunter beta-arrestin, luminescence | P35414 | 0% DMSO wells, 100% apelin | activation, % at 20 µM | 0.11% of 330,000 active;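 active = activation more than six SD over the plate average, tested at 20 µM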
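Assay system – PathHunter CHO-K1 APJ (AGTRL-1) beta-arrestin reporter cells · Compound – one dose, 20 µM compound, 1% DMSO · Timing – compound 90 min 25 °C, reagent 1 h · Measured by – luminescence from split beta-galactosidase complementation, Galacton Star/Emerald II substrate · Measure – beta-arrestin recruitment to APJ as agonist activity, luminescent signal · Benchmarks – DMSO vs Apelin-13 10 nM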
EBI2 conf – EBI2 antagonist hit retest, beta-arrestin, confirmation, cell-based, single concentration, luminescence, 7a,25-OHC stimulation; shares compounds with EBI2 block; inhibition, % at 5 µM; 7a,25-OHC antagonism; 29% of 2,400 active;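 active = inhibition of at least 50%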
EBI2 agonist – EBI2 agonist activity of antagonist hits, confirmation, counter-screen for EBI2 antagonist project, cell-based, single concentration, agonist mode, luminescence. activation, % at 5 µM. 2,400 tested, under 10 active. shares compounds with EBI2 block. EBI2-expressing cells, 60 min; 0% vehicle, 100% 7α,25-dihydroxycholesterol control;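 active = activation of at least 50%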
bGal counter – E. coli beta-galactosidase enzyme inhibition, confirmation, counter-screen for EBI2 antagonist project, biochemical, luminescence, single concentration; shares compounds with EBI2 block; purified beta-galactosidase, luminescent Galacton Star, 15 min; 1% of 2,400 active; inhibition, % at 5 µM;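 active = replicate-average signal at least 3 plate SD below neutral wells, shown as high inhibition, flagging enzyme-inhibiting false positives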;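 note: higher means stronger loss of beta-gal luminescence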
Numbers stand for hits; n = inactive; x = no result given. In the library only some 1.8% were active in any assay of this set; here they are far more common.

SMILES | EBI2 block | CXCR6 inh | APJ antagonist | Beta2AR agonist | CCR6 antagonist | APJ agonist | EBI2 conf | EBI2 agonist | bGal counter
Cc1ccc(NC(=O)c2ccc(CSc3ccccn3)cc2)cc1 | 45.6 | n | n | n | n | n | n | n | n
CC1(c2nnc(-c3ccc(F)cc3)o2)CC(c2c(Cl)cccc2Cl)=NO1 (centres undefined) | 50.3 | n | n | n | n | n | n | n | n
OC(COc1ccc(Cl)cc1)CN1CCC(Cc2ccccc2)CC1 (centres undefined) | 60 | n | n | n | n | n | n | n | n
COc1ccc(CN(C)C[C@@H]2OCc3cnnn3CCCC(=O)N([C@@H](C)CO)C[C@H]2C)cc1 | n | n | x | x | x | x | x | x | x
COc1ccc(CCC(=O)N2CCN(C(=O)c3ccccc3)CC2)cc1 | 55 | n | n | n | n | n | n | n | n
CC1(c2nnc(-c3ccc(Cl)cc3)o2)CC(c2c(Cl)cccc2Cl)=NO1 (centres undefined) | 52.2 | n | n | n | n | n | 59.6 | n | n
COc1ccc(S(=O)(=O)N(C)CC(=O)NCc2ccco2)cc1Cl | n | n | n | x | n | n | x | x | x
O=C(CSc1nnc(-c2ccc(O)cc2)n1Cc1ccccc1)NNC(=O)c1ccc(Br)cc1 | 89 | n | n | n | n | n | 87 | n | n
C=CCn1c(SCC(=O)NNC(=S)Nc2ccccc2)nnc1-c1ccccc1 | n | n | n | n | n | n | x | x | x
O=C(c1ccc(S(=O)(=O)N2CCCC2)cc1)N1CCCCC1 | n | n | n | n | n | n | x | x | x
FC(F)(F)Oc1ccccc1C(c1nnnn1Cc1ccccc1)N1CCN(C/C=C/c2ccccc2)CC1 (centres undefined) | 67 | n | x | x | x | x | n | n | n
O=C1C=C(c2cc3ccccc3s2)C[C@@H](c2ccc(Cl)cc2)C1 | n | n | n | n | n | n | x | x | x
Cc1c(C(=O)N2CCN(c3ccccn3)CC2)oc2ccccc12 | 36 | n | n | n | n | n | n | n | n
O=C(CSc1nc2[nH]c(=O)cc(O)c2s1)Nc1nncs1 | n | n | x | n | n | x | x | x | x
O=C(/C=C/c1ccc(Cl)cc1)N1CCN(CCN2C(=O)c3cccc4cccc(c34)C2=O)CC1 | 97 | n | x | n | n | x | 81 | n | n
COCCOC(=O)c1c(NC(=O)COC(=O)Cc2cccc(OC)c2)sc(C(N)=O)c1C | 44.3 | n | n | n | n | n | n | n | n
CCOC(=O)Nc1ccc(C(=O)/C=C/c2ccccc2)cc1 | 63 | n | n | n | n | n | n | n | n
O=C1/C(=C\c2ccc(Cl)cc2)CCC1CNc1ccc(Cl)cc1 (centres undefined) | 47 | n | x | n | n | x | n | n | n
CCOc1ccc(C(=O)Nc2ccc(S(=O)(=O)N3C[C@@H]4C[C@@H](C3)c3cccc(=O)n3C4)cc2)cc1 | n | n | n | n | n | n | x | x | x
COc1cccc(NC(=O)COC(=O)/C=C/c2c(C)nn(-c3ccccc3)c2C)c1 | n | n | n | n | n | n | x | x | x
CN(C)c1ccc(NC(=O)CN2CCN(S(=O)(=O)c3cc(Cl)ccc3Cl)CC2)cc1 | 64.0 | n | n | n | n | n | n | n | n
CN(CC(=O)Nc1ccc(Cl)cc1)C(=O)c1cccc(S(=O)(=O)N2CCN(Cc3ccccc3)CC2)c1 | 61.9 | n | n | n | n | n | n | n | n
COc1cc(NC(=O)COc2ccc3c(C)cc(=O)oc3c2C)cc(OC)c1OC | n | n | n | n | n | n | x | x | x
O=C(OCC(=O)N1CCN(C(=O)c2ccco2)CC1)c1cncc(Br)c1 | n | n | n | n | n | n | x | x | x
Cc1nc(CSc2ccc(Cl)cc2)cc(NCc2ccccc2)n1 | 47 | n | n | n | n | n | n | n | n
SMILES | EBI2 block | CXCR6 inh | APJ antagonist | Beta2AR agonist | CCR6 antagonist | APJ agonist | EBI2 conf | EBI2 agonist | bGal counter
COc1ccc(NC(=O)OCC(C)C)cc1OC | n | n | n | n | n | n | x | x | x
CCOC=C1C(=O)N(C(C)=O)c2cc(OC)c(OC)cc21 | n | n | x | n | n | x | x | x | x
O=C(CSc1nc(=O)n2ccccc2n1)N1CCCCCC1 | n | n | n | n | n | n | x | x | x
COc1cc(C(=O)N2CCN(c3ccccn3)CC2)cc(OC)c1OC | n | n | n | n | n | n | x | x | x
CCC(CC)C(=O)N(C)c1c(C)nc2c(OCc3ccccc3C)cccn12 | n | n | x | x | x | x | x | x | x
O=C(NCc1ccc(F)cc1)C1CCN(S(=O)(=O)c2ccc(Br)s2)CC1 | 52 | n | n | n | n | n | n | n | n
COC(=O)c1ccc(COc2ccccc2/C=N/Nc2cccc(C(=O)O)c2)cc1 | n | n | x | n | n | x | x | x | x
Cc1ccc(N/C=C/C(=O)c2cccs2)cc1C | n | n | n | n | n | n | x | x | x
CC(=O)Nc1ccc(S(=O)(=O)N2CCC(N3CCCCCC3)CC2)cc1 | n | n | n | n | n | n | x | x | x
O=C(c1cc2cc(Cl)ccc2[nH]1)N1CCN(Cc2ccc3c(c2)OCO3)CC1 | 95 | n | n | n | n | n | 85 | n | n
C[C@@H]1CN([C@H](C)CO)C(=O)CCCn2nncc2CO[C@H]1CN(C)Cc1ccc(Cl)c(Cl)c1 | n | n | x | x | x | x | x | x | x
COC(=O)c1ccc(C23CC4(C2)[C@H](CN(Cc2cccnc2)[C@@H]4c2ccccc2)C3c2ccccc2)cc1 (some centres undefined) | n | n | n | n | n | n | x | x | x
O=c1oc2ccccc2c(O)c1/C=N/c1ncccn1 | n | n | n | n | n | n | x | x | x
N=c1n(Cc2ccccc2)c2ccccc2n1Cc1ccccc1 | n | n | n | n | n | n | x | x | x
